Measurements: ChEMBL document CHEMBL5724801, “EUbOPEN Chemogenomics Library - Multiplex” (2024)
“And” between values parts separate entries of the source, which are not always exact repeats. Equal values may be shown once.

System: HEK-293T
Experiment: Multiplex assay against HEK293T
Assay type: toxicity, cell-based
Conditions: human
Procedure, shortened: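 Tubulin, mitochondrial-mass and membrane-permeability phenotypes are per cents of healthy-nucleus cells. Cells were gated by CellPathfinder machine learning into Hoechst high-intensity objects or normal cells, normal cells into healthy, pyknosed or fragmented nuclei, and pyknosed cells into mitotic or apoptotic. Before that, live cells stained at seeding with Hoechst33342, BioTracker Green Microtubule Cytoskeleton Dye, MitoTracker Red and Annexin V Alexa Fluor 680 were imaged on a CQ1 microscope at 37°C and 5% CO2 after compound addition.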

[1] = 12 h, 1 µM, compound concentration 1 uM
[2] = 12 h, 10 µM, compound concentration 10 uM
[3] = 24 h, 1 µM, compound concentration 1 uM
[4] = 24 h, 10 µM, compound concentration 10 uM
[5] = 48 h, 1 µM, compound concentration 1 uM
[6] = 48 h, 10 µM, compound concentration 10 uM

O=C(NCC(=O)N1CC[C@H](N[C@H]2CC[C@@](O)(c3ccc(-c4ncccn4)cn3)CC2)C1)c1cccc(C(F)(F)F)c1 [PF-4136309]
Population Apoptotic (%) [1]: 44% and 34%
Population Fragmented Nuclei (%) [1]: 6% and 5%
Population Healthy Nuclei (%) [1]: 80%
Population Hoechst High Intensity Objects (%) [1]: 4% and 6%
Population Membrane Permeable-Phenotype (%) [1]: 0%
Population Mitochondria Different-Phenotype (%) [1]: 41% and 56%
Population Mitotic Cells (%) [1]: 56% and 66%
Population Normal (%) [1]: 95% and 93%
Population Pyknosed Nuclei (%) [1]: 13%
Population Tubulin-Different-Phenotype (%) [1]: 32% and 15%
Total Cell Count [1]: 393 and 389
Population Apoptotic (%) [2]: 39% and 48%
Population Fragmented Nuclei (%) [2]: 7% and 3%
Population Healthy Nuclei (%) [2]: 76% and 81%
Population Hoechst High Intensity Objects (%) [2]: 7% and 6%
Population Membrane Permeable-Phenotype (%) [2]: 0%
Population Mitochondria Different-Phenotype (%) [2]: 53% and 75%
Population Mitotic Cells (%) [2]: 60% and 51%
Population Normal (%) [2]: 92% and 93%
Population Pyknosed Nuclei (%) [2]: 15% and 14%
Population Tubulin-Different-Phenotype (%) [2]: 55% and 45%
Total Cell Count [2]: 358 and 295
Population Apoptotic (%) [3]: 25% and 39%
Population Fragmented Nuclei (%) [3]: 10% and 8%
Population Healthy Nuclei (%) [3]: 80%
Population Hoechst High Intensity Objects (%) [3]: 2% and 5%
Population Membrane Permeable-Phenotype (%) [3]: 0%
Population Mitochondria Different-Phenotype (%) [3]: 26% and 31%
Population Mitotic Cells (%) [3]: 74% and 60%
Population Normal (%) [3]: 97% and 94%
Population Pyknosed Nuclei (%) [3]: 9% and 11%
Population Tubulin-Different-Phenotype (%) [3]: 15% and 13%
Total Cell Count [3]: 561 and 485
Population Apoptotic (%) [4]: 35% and 57%
Population Fragmented Nuclei (%) [4]: 10% and 8%
Population Healthy Nuclei (%) [4]: 73% and 80%
Population Hoechst High Intensity Objects (%) [4]: 7% and 5%
Population Membrane Permeable-Phenotype (%) [4]: 1% and 0%
Population Mitochondria Different-Phenotype (%) [4]: 39% and 54%
Population Mitotic Cells (%) [4]: 64% and 42%
Population Normal (%) [4]: 92% and 94%
Population Pyknosed Nuclei (%) [4]: 16% and 11%
Population Tubulin-Different-Phenotype (%) [4]: 36% and 27%
Total Cell Count [4]: 450 and 384
Population Apoptotic (%) [5]: 18% and 27%
Population Fragmented Nuclei (%) [5]: 16%
Population Healthy Nuclei (%) [5]: 78% and 77%
Population Hoechst High Intensity Objects (%) [5]: 0% and 2%
Population Membrane Permeable-Phenotype (%) [5]: 1% and 0%
Population Mitochondria Different-Phenotype (%) [5]: 14% and 16%
Population Mitotic Cells (%) [5]: 81% and 72%
Population Normal (%) [5]: 99% and 97%
Population Pyknosed Nuclei (%) [5]: 4% and 5%
Population Tubulin-Different-Phenotype (%) [5]: 9% and 11%
Total Cell Count [5]: 1007 and 907
Population Apoptotic (%) [6]: 31% and 43%
Population Fragmented Nuclei (%) [6]: 13% and 11%
Population Healthy Nuclei (%) [6]: 75% and 79%
Population Hoechst High Intensity Objects (%) [6]: 5% and 4%
Population Membrane Permeable-Phenotype (%) [6]: 0%
Population Mitochondria Different-Phenotype (%) [6]: 34% and 46%
Population Mitotic Cells (%) [6]: 68% and 56%
Population Normal (%) [6]: 94% and 95%
Population Pyknosed Nuclei (%) [6]: 11% and 8%
Population Tubulin-Different-Phenotype (%) [6]: 23% and 30%
Total Cell Count [6]: 636 and 468

COC(c1ccccc1)(c1ccccc1)[C@H](Oc1nc(C)cc(C)n1)C(=O)O [AMBRISENTAN]
Population Apoptotic (%) [1]: 38%
Population Fragmented Nuclei (%) [1]: 7%
Population Healthy Nuclei (%) [1]: 75% and 81%
Population Hoechst High Intensity Objects (%) [1]: 6% and 11%
Population Membrane Permeable-Phenotype (%) [1]: 0%
Population Mitochondria Different-Phenotype (%) [1]: 53% and 63%
Population Mitotic Cells (%) [1]: 61%
Population Normal (%) [1]: 93% and 88%
Population Pyknosed Nuclei (%) [1]: 16% and 10%
Population Tubulin-Different-Phenotype (%) [1]: 30% and 23%
Total Cell Count [1]: 249 and 326
Population Apoptotic (%) [2]: 33% and 56%
Population Fragmented Nuclei (%) [2]: 8% and 5%
Population Healthy Nuclei (%) [2]: 76% and 80%
Population Hoechst High Intensity Objects (%) [2]: 6% and 13%
Population Membrane Permeable-Phenotype (%) [2]: 0%
Population Mitochondria Different-Phenotype (%) [2]: 47% and 57%
Population Mitotic Cells (%) [2]: 66% and 43%
Population Normal (%) [2]: 93% and 86%
Population Pyknosed Nuclei (%) [2]: 15% and 14%
Population Tubulin-Different-Phenotype (%) [2]: 23% and 18%
Total Cell Count [2]: 383 and 262
Population Apoptotic (%) [3]: 37% and 43%
Population Fragmented Nuclei (%) [3]: 9%
Population Healthy Nuclei (%) [3]: 76% and 82%
Population Hoechst High Intensity Objects (%) [3]: 4% and 7%
Population Membrane Permeable-Phenotype (%) [3]: 1% and 0%
Population Mitochondria Different-Phenotype (%) [3]: 30% and 39%
Population Mitotic Cells (%) [3]: 62% and 56%
Population Normal (%) [3]: 95% and 92%
Population Pyknosed Nuclei (%) [3]: 14% and 8%
Population Tubulin-Different-Phenotype (%) [3]: 19% and 16%
Total Cell Count [3]: 313 and 404
Population Apoptotic (%) [4]: 30% and 44%
Population Fragmented Nuclei (%) [4]: 10% and 8%
Population Healthy Nuclei (%) [4]: 73% and 78%
Population Hoechst High Intensity Objects (%) [4]: 4% and 12%
Population Membrane Permeable-Phenotype (%) [4]: 0%
Population Mitochondria Different-Phenotype (%) [4]: 34% and 41%
Population Mitotic Cells (%) [4]: 69% and 55%
Population Normal (%) [4]: 95% and 87%
Population Pyknosed Nuclei (%) [4]: 15% and 12%
Population Tubulin-Different-Phenotype (%) [4]: 18% and 17%
Total Cell Count [4]: 441 and 318
Population Apoptotic (%) [5]: 27% and 40%
Population Fragmented Nuclei (%) [5]: 17% and 12%
Population Healthy Nuclei (%) [5]: 72% and 80%
Population Hoechst High Intensity Objects (%) [5]: 2% and 3%
Population Membrane Permeable-Phenotype (%) [5]: 3% and 0%
Population Mitochondria Different-Phenotype (%) [5]: 22% and 23%
Population Mitotic Cells (%) [5]: 72% and 59%
Population Normal (%) [5]: 97% and 96%
Population Pyknosed Nuclei (%) [5]: 10% and 7%
Population Tubulin-Different-Phenotype (%) [5]: 13% and 10%
Total Cell Count [5]: 600 and 605
Population Apoptotic (%) [6]: 26% and 53%
Population Fragmented Nuclei (%) [6]: 14%
Population Healthy Nuclei (%) [6]: 77% and 79%
Population Hoechst High Intensity Objects (%) [6]: 2% and 7%
Population Membrane Permeable-Phenotype (%) [6]: 1% and 0%
Population Mitochondria Different-Phenotype (%) [6]: 18% and 27%
Population Mitotic Cells (%) [6]: 73% and 46%
Population Normal (%) [6]: 97% and 92%
Population Pyknosed Nuclei (%) [6]: 8% and 5%
Population Tubulin-Different-Phenotype (%) [6]: 13% and 15%
Total Cell Count [6]: 711 and 480

COc1ccc2c(c1OCc1ccccc1)C[C@@H](C(=O)O)N(C(=O)C(c1ccccc1)c1ccccc1)C2 [OLODANRIGAN]
Population Apoptotic (%) [1]: 39% and 43%
Population Fragmented Nuclei (%) [1]: 6% and 7%
Population Healthy Nuclei (%) [1]: 82% and 81%
Population Hoechst High Intensity Objects (%) [1]: 7%
Population Membrane Permeable-Phenotype (%) [1]: 0%
Population Mitochondria Different-Phenotype (%) [1]: 44% and 48%
Population Mitotic Cells (%) [1]: 60% and 56%
Population Normal (%) [1]: 92%
Population Pyknosed Nuclei (%) [1]: 11% and 10%
Population Tubulin-Different-Phenotype (%) [1]: 21% and 17%
Total Cell Count [1]: 419 and 409
Population Apoptotic (%) [2]: 45% and 44%
Population Fragmented Nuclei (%) [2]: 6% and 4%
Population Healthy Nuclei (%) [2]: 81% and 83%
Population Hoechst High Intensity Objects (%) [2]: 6% and 3%
Population Membrane Permeable-Phenotype (%) [2]: 0%
Population Mitochondria Different-Phenotype (%) [2]: 42% and 58%
Population Mitotic Cells (%) [2]: 54% and 55%
Population Normal (%) [2]: 93% and 96%
Population Pyknosed Nuclei (%) [2]: 12%
Population Tubulin-Different-Phenotype (%) [2]: 35% and 27%
Total Cell Count [2]: 389 and 368
Population Apoptotic (%) [3]: 46% and 19%
Population Fragmented Nuclei (%) [3]: 11% and 10%
Population Healthy Nuclei (%) [3]: 78% and 81%
Population Hoechst High Intensity Objects (%) [3]: 3% and 6%
Population Membrane Permeable-Phenotype (%) [3]: 0% and 1%
Population Mitochondria Different-Phenotype (%) [3]: 24% and 30%
Population Mitotic Cells (%) [3]: 53% and 80%
Population Normal (%) [3]: 96% and 93%
Population Pyknosed Nuclei (%) [3]: 10% and 8%
Population Tubulin-Different-Phenotype (%) [3]: 15% and 14%
Total Cell Count [3]: 614 and 521
Population Apoptotic (%) [4]: 40% and 43%
Population Fragmented Nuclei (%) [4]: 7% and 10%
Population Healthy Nuclei (%) [4]: 78% and 79%
Population Hoechst High Intensity Objects (%) [4]: 6%
Population Membrane Permeable-Phenotype (%) [4]: 0%
Population Mitochondria Different-Phenotype (%) [4]: 34% and 57%
Population Mitotic Cells (%) [4]: 59% and 56%
Population Normal (%) [4]: 93%
Population Pyknosed Nuclei (%) [4]: 13% and 9%
Population Tubulin-Different-Phenotype (%) [4]: 32% and 28%
Total Cell Count [4]: 456 and 414
Population Apoptotic (%) [5]: 26% and 22%
Population Fragmented Nuclei (%) [5]: 13% and 15%
Population Healthy Nuclei (%) [5]: 80% and 79%
Population Hoechst High Intensity Objects (%) [5]: 2%
Population Membrane Permeable-Phenotype (%) [5]: 0%
Population Mitochondria Different-Phenotype (%) [5]: 15% and 18%
Population Mitotic Cells (%) [5]: 73% and 77%
Population Normal (%) [5]: 97%
Population Pyknosed Nuclei (%) [5]: 5%
Population Tubulin-Different-Phenotype (%) [5]: 11% and 10%
Total Cell Count [5]: 1083 and 818
Population Apoptotic (%) [6]: 32% and 39%
Population Fragmented Nuclei (%) [6]: 12%
Population Healthy Nuclei (%) [6]: 78% and 80%
Population Hoechst High Intensity Objects (%) [6]: 5% and 6%
Population Membrane Permeable-Phenotype (%) [6]: 0%
Population Mitochondria Different-Phenotype (%) [6]: 22% and 32%
Population Mitotic Cells (%) [6]: 67% and 60%
Population Normal (%) [6]: 94% and 93%
Population Pyknosed Nuclei (%) [6]: 8% and 7%
Population Tubulin-Different-Phenotype (%) [6]: 15% and 18%
Total Cell Count [6]: 659 and 534
